Reference: ChEMBL document CHEMBL5058577, “EUbOPEN Chemogenomics Library 2 (Multiplex)” (2022)

System: Fibroblast
Assay: Multiplex assay against human fibroblast
Assay type: toxicity, cell-based
In short: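 Imaging took place on a CQ1 microscope at 37°C and 5% CO2 once compound had been added to live cells stained at seeding with Hoechst33342, BioTracker Green Microtubule Cytoskeleton Dye, MitoTracker Red and Annexin V Alexa Fluor 680. CellPathfinder machine-learning gating classed cells as Hoechst high-intensity objects or normal cells, classed normal cells as having healthy, pyknosed or fragmented nuclei, and classed pyknosed cells as mitotic or apoptotic. Tubulin, mitochondrial-mass and membrane-permeability phenotypes are per cents of the healthy-nucleus cells.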

[1] = 12 h, 1 µM, compound concentration 1 uM, replicate 1
[2] = 12 h, 1 µM, compound concentration 1 uM, replicate 2
[3] = 12 h, 10 µM, compound concentration 10 uM, replicate 1
[4] = 12 h, 10 µM, compound concentration 10 uM, replicate 2
[5] = 24 h, 1 µM, compound concentration 1 uM, replicate 1
[6] = 24 h, 1 µM, compound concentration 1 uM, replicate 2
[7] = 24 h, 10 µM, compound concentration 10 uM, replicate 1
[8] = 24 h, 10 µM, compound concentration 10 uM, replicate 2
[9] = 48 h, 1 µM, compound concentration 1 uM, replicate 1
[10] = 48 h, 1 µM, compound concentration 1 uM, replicate 2
[11] = 48 h, 10 µM, compound concentration 10 uM, replicate 1
[12] = 48 h, 10 µM, compound concentration 10 uM, replicate 2

SMILES: Cc1cc(=O)n(C)c2cc(N3C(=O)CC[C@H](NS(=O)(=O)CC(C)C)[C@H]3c3ccc(Cl)cc3)ccc12
- Population Apoptotic (%) [1]: 31%
- Population Fragmented Nuclei (%) [1]: 16%
- Population Healthy Nuclei (%) [1]: 56%
- Population Hoechst High Intensity Objects (%) [1]: 2%
- Population Membrane Permeable-Phenotype (%) [1]: 0%
- Population Mitochondria Different-Phenotype (%) [1]: 4%
- Population Mitotic Cells (%) [1]: 68%
- Population Normal (%) [1]: 97%
- Population Pyknosed Nuclei (%) [1]: 26%
- Population Tubulin-Different-Phenotype (%) [1]: 34%
- Total Cell Count [1]: 135
- Population Apoptotic (%) [2]: 38%
- Population Fragmented Nuclei (%) [2]: 20%
- Population Healthy Nuclei (%) [2]: 38%
- Population Hoechst High Intensity Objects (%) [2]: 10%
- Population Membrane Permeable-Phenotype (%) [2]: 8%
- Population Mitotic Cells (%) [2]: 62%
- Population Normal (%) [2]: 89%
- Population Pyknosed Nuclei (%) [2]: 40%
- Population Tubulin-Different-Phenotype (%) [2]: 61%
- Total Cell Count [2]: 137
- Population Apoptotic (%) [3]: 41%
- Population Fragmented Nuclei (%) [3]: 11%
- Population Healthy Nuclei (%) [3]: 40%
- Population Hoechst High Intensity Objects (%) [3]: 3%
- Population Membrane Permeable-Phenotype (%) [3]: 1%
- Population Mitochondria Different-Phenotype (%) [3]: 8%
- Population Mitotic Cells (%) [3]: 58%
- Population Normal (%) [3]: 96%
- Population Pyknosed Nuclei (%) [3]: 48%
- Population Tubulin-Different-Phenotype (%) [3]: 86%
- Total Cell Count [3]: 149
- Population Apoptotic (%) [4]: 18%
- Population Fragmented Nuclei (%) [4]: 26%
- Population Healthy Nuclei (%) [4]: 31%
- Population Hoechst High Intensity Objects (%) [4]: 11%
- Population Membrane Permeable-Phenotype (%) [4]: 8%
- Population Mitotic Cells (%) [4]: 82%
- Population Normal (%) [4]: 88%
- Population Pyknosed Nuclei (%) [4]: 42%
- Population Tubulin-Different-Phenotype (%) [4]: 94%
- Total Cell Count [4]: 133
- Population Apoptotic (%) [5]: 34%
- Population Fragmented Nuclei (%) [5]: 18%
- Population Healthy Nuclei (%) [5]: 62%
- Population Hoechst High Intensity Objects (%) [5]: 2%
- Population Membrane Permeable-Phenotype (%) [5]: 1%
- Population Mitochondria Different-Phenotype (%) [5]: 4%
- Population Mitotic Cells (%) [5]: 65%
- Population Normal (%) [5]: 97%
- Population Pyknosed Nuclei (%) [5]: 18%
- Population Tubulin-Different-Phenotype (%) [5]: 24%
- Total Cell Count [5]: 140
- Population Apoptotic (%) [6]: 50%
- Population Fragmented Nuclei (%) [6]: 26%
- Population Healthy Nuclei (%) [6]: 44%
- Population Hoechst High Intensity Objects (%) [6]: 10%
- Population Membrane Permeable-Phenotype (%) [6]: 13%
- Population Mitochondria Different-Phenotype (%) [6]: 5%
- Population Mitotic Cells (%) [6]: 50%
- Population Normal (%) [6]: 89%
- Population Pyknosed Nuclei (%) [6]: 29%
- Population Tubulin-Different-Phenotype (%) [6]: 70%
- Total Cell Count [6]: 128
- Population Apoptotic (%) [7]: 43%
- Population Fragmented Nuclei (%) [7]: 14%
- Population Healthy Nuclei (%) [7]: 46%
- Population Hoechst High Intensity Objects (%) [7]: 10%
- Population Membrane Permeable-Phenotype (%) [7]: 0%
- Population Mitochondria Different-Phenotype (%) [7]: 19%
- Population Mitotic Cells (%) [7]: 56%
- Population Normal (%) [7]: 90%
- Population Pyknosed Nuclei (%) [7]: 39%
- Population Tubulin-Different-Phenotype (%) [7]: 88%
- Total Cell Count [7]: 150
- Population Apoptotic (%) [8]: 42%
- Population Fragmented Nuclei (%) [8]: 28%
- Population Healthy Nuclei (%) [8]: 26%
- Population Hoechst High Intensity Objects (%) [8]: 8%
- Population Membrane Permeable-Phenotype (%) [8]: 17%
- Population Mitochondria Different-Phenotype (%) [8]: 8%
- Population Mitotic Cells (%) [8]: 57%
- Population Normal (%) [8]: 91%
- Population Pyknosed Nuclei (%) [8]: 45%
- Population Tubulin-Different-Phenotype (%) [8]: 85%
- Total Cell Count [8]: 143
- Population Apoptotic (%) [9]: 48%
- Population Fragmented Nuclei (%) [9]: 27%
- Population Healthy Nuclei (%) [9]: 54%
- Population Hoechst High Intensity Objects (%) [9]: 2%
- Population Membrane Permeable-Phenotype (%) [9]: 1%
- Population Mitochondria Different-Phenotype (%) [9]: 2%
- Population Mitotic Cells (%) [9]: 52%
- Population Normal (%) [9]: 97%
- Population Pyknosed Nuclei (%) [9]: 18%
- Population Tubulin-Different-Phenotype (%) [9]: 27%
- Total Cell Count [9]: 141
- Population Apoptotic (%) [10]: 46%
- Population Fragmented Nuclei (%) [10]: 35%
- Population Hoechst High Intensity Objects (%) [10]: 7%
- Population Membrane Permeable-Phenotype (%) [10]: 8%
- Population Mitochondria Different-Phenotype (%) [10]: 8%
- Population Mitotic Cells (%) [10]: 53%
- Population Normal (%) [10]: 92%
- Population Pyknosed Nuclei (%) [10]: 9%
- Population Tubulin-Different-Phenotype (%) [10]: 73%
- Total Cell Count [10]: 142
- Population Apoptotic (%) [11]: 61%
- Population Fragmented Nuclei (%) [11]: 23%
- Population Healthy Nuclei (%) [11]: 38%
- Population Hoechst High Intensity Objects (%) [11]: 15%
- Population Membrane Permeable-Phenotype (%) [11]: 0%
- Population Mitochondria Different-Phenotype (%) [11]: 24%
- Population Mitotic Cells (%) [11]: 38%
- Population Normal (%) [11]: 84%
- Population Pyknosed Nuclei (%) [11]: 37%
- Population Tubulin-Different-Phenotype (%) [11]: 92%
- Total Cell Count [11]: 153
- Population Apoptotic (%) [12]: 54%
- Population Fragmented Nuclei (%) [12]: 34%
- Population Healthy Nuclei (%) [12]: 37%
- Population Hoechst High Intensity Objects (%) [12]: 10%
- Population Membrane Permeable-Phenotype (%) [12]: 25%
- Population Mitochondria Different-Phenotype (%) [12]: 8%
- Population Mitotic Cells (%) [12]: 45%
- Population Normal (%) [12]: 89%
- Population Pyknosed Nuclei (%) [12]: 27%
- Population Tubulin-Different-Phenotype (%) [12]: 87%
- Total Cell Count [12]: 141
